Source: ChEMBL document CHEMBL1126975 (J Med Chem, 1993)
pIC50: −log10 of the molar value.

molecular target: T1, Amine oxidase [flavin-containing] B (Rattus norvegicus, UniProt P19643); experiment: In vitro inhibitory activity on rat brain MAO-B.
T1 sequence (P19643 whole entry): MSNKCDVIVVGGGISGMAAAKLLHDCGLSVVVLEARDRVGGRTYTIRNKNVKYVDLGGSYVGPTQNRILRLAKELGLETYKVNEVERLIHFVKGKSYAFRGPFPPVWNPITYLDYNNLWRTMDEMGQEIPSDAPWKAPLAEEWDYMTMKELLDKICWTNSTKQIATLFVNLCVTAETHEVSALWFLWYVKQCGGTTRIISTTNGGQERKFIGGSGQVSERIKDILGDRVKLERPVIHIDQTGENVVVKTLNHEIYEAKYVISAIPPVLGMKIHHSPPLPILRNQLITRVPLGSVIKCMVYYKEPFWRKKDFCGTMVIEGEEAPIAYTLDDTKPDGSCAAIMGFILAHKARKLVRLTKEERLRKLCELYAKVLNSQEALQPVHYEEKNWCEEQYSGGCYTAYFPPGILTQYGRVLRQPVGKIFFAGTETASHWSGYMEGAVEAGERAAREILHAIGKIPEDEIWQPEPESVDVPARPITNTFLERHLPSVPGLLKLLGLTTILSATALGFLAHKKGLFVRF
Method in brief: (§1)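 Radiochemical assay at 37 °C, pH 7.4: MAO A with 10 μM [14C]5-HT, MAO B with 5 μM [14C]PEA. Drug preincubated 20 min with enzyme. Three experiments in duplicate.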

Row | Structure (SMILES) | pIC50
1 | N#CCCN1N=C(c2ccc(OCc3cccc(Cl)c3)cc2)OCC1=O | 7.89
2 | Cc1ccc(COc2ccc(-c3nn(CCC#N)c(=O)o3)cc2)cc1 | 7.82
3 | COc1ccc(COc2ccc(-c3nn(CCC#N)c(=S)o3)cc2)cc1 | 6.04
4 | N#CCCN1N=C(c2ccc(OCc3ccccc3)cc2)OCC1=S | 6.85
5 | Cc1ccc(COc2ccc(-c3nn(CCC#N)c(=S)o3)cc2)cc1 | 6.40
6 | N#CCCn1nc(-c2ccc(OCc3ccccc3)cc2)sc1=O | 8.10
7 | N#CCCn1nc(-c2ccc(OCc3ccc(Cl)cc3)cc2)oc1=O | 8.12

The next lines start with the values.

Row | pIC50 | Structure (SMILES)
8 | 6.80 | N#CCCn1nc(-c2ccc(OCc3cccc(Cl)c3)cc2)oc1=S
9 | 7.18 | Cc1cccc(COc2ccc(-c3nn(CCC#N)c(=S)o3)cc2)c1
10 | 8.10 | Cc1cccc(COc2ccc(-c3nn(CCC#N)c(=O)o3)cc2)c1
11 | 6.52 | N#CCCN1N=C(c2ccc(OCc3ccc([N+](=O)[O-])cc3)cc2)OCC1=O
12 | 7.57 | COc1ccc(COc2ccc(-c3nn(CCC#N)c(=O)o3)cc2)cc1
13 | 7.51 | Cc1cccc(COc2ccc(C3=NN(CCC#N)C(=O)CO3)cc2)c1
14 | 5.62 | CC(C#N)Cn1nc(-c2ccc(OCc3ccccc3)cc2)oc1=O (configuration not stated)
15 | 7.80 | N#CCCn1nc(-c2ccc(OCc3ccccc3)cc2)sc1=S
16 | 6.39 | N#CCCCn1nc(-c2ccc(OCc3ccccc3)cc2)oc1=O

molecular target: T1, Amine oxidase [flavin-containing] B; experiment: Ex-Vivo Time course of evaluation for the percentage inhibition of MAO-B for 0.5 hr at single dose 5 mg/kg through oral gavage (p<0.001); type: organism-based; set-up: dose 5 mg/kg, route oral
Method in brief: (§2)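 Fasted male Sprague-Dawley rats (150 g) dosed orally by gavage, drug suspended in Tween 80 plus 0.5% methylcellulose; vehicle controls. The 100 mg/kg arm was dosed daily for 9 days. Four rats per time point; brains frozen and homogenized in 0.1 M phosphate pH 7.4. Assayed at 37 °C with 8 μM [14C]PEA for 1 min; toluene/ethyl acetate extraction. Percent inhibition vs control, mean ± SEM.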

Row | Structure (SMILES) | inhibition at 5 mg/kg [%]
17 | N#CCCn1nc(-c2ccc(OCc3ccc(Cl)cc3)cc2)oc1=O | 30

molecular target: T1, Amine oxidase [flavin-containing] B; experiment: Ex-Vivo Time course of evaluation for the percentage inhibition of MAO-B for 1 hr at single dose 5 mg/kg through oral gavage; type: organism-based; set-up: dose 5 mg/kg, route oral; method in brief: as §2

Row | Structure (SMILES) | inhibition at 5 mg/kg [%]
18 | N#CCCN1N=C(c2ccc(OCc3ccccc3)cc2)OCC1=S | 3
19 | N#CCCn1nc(-c2ccc(OCc3ccccc3)cc2)sc1=O | 52

Next, values leading:

Row | inhibition at 5 mg/kg [%] | Structure (SMILES)
20 | 16 | Cc1cccc(COc2ccc(-c3nn(CCC#N)c(=O)o3)cc2)c1
21 | 18 | N#CCCn1nc(-c2ccc(OCc3ccccc3)cc2)sc1=S

molecular target: T1, Amine oxidase [flavin-containing] B; experiment: Ex-Vivo Time course of evaluation for the percentage inhibition of MAO-B for 1 hr at single dose 5 mg/kg through oral gavage (p<0.001); type: organism-based; set-up: dose 5 mg/kg, route oral; method in brief: as §2

Row | Structure (SMILES) | inhibition at 5 mg/kg [%]
22 | Cc1ccc(COc2ccc(-c3nn(CCC#N)c(=O)o3)cc2)cc1 | 22
23 | N#CCCn1nc(-c2ccc(OCc3ccc(Cl)cc3)cc2)oc1=O | 54

molecular target: T1, Amine oxidase [flavin-containing] B; experiment: Ex-Vivo Time course of evaluation for the percentage inhibition of MAO-B for 4 hr at single dose 5 mg/kg through oral gavage [p<0.05 (Bonferroni''s test)]; type: organism-based; set-up: dose 5 mg/kg, route oral; method in brief: as §2

Row | Structure (SMILES) | inhibition at 5 mg/kg [%]
24 | Cc1ccc(COc2ccc(-c3nn(CCC#N)c(=O)o3)cc2)cc1 | 14

molecular target: T2, Amine oxidase [flavin-containing] A (Rattus norvegicus, UniProt P21396); experiment: In vitro inhibitory activity on rat brain by monoamine oxidase A (MAO-A); method in brief: as §1
T2 sequence (P21396 whole entry): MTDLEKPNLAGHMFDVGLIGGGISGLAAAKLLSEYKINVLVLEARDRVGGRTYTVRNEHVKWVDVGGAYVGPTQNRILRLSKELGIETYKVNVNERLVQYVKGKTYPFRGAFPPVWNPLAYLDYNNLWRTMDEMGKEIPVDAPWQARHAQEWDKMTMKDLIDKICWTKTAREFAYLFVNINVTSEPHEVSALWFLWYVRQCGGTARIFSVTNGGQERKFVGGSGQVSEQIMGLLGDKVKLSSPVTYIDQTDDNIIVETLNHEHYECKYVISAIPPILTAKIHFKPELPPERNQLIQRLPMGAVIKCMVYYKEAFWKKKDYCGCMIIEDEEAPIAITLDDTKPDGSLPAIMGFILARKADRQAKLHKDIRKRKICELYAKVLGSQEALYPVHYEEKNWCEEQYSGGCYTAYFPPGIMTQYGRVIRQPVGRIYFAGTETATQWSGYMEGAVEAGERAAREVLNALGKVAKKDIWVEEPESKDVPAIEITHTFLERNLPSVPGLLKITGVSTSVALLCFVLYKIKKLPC

Row | Structure (SMILES) | pIC50
25 | N#CCCN1N=C(c2ccc(OCc3cccc(Cl)c3)cc2)OCC1=O | 4.89
26 | Cc1ccc(COc2ccc(-c3nn(CCC#N)c(=O)o3)cc2)cc1 | 4.60
27 | COc1ccc(COc2ccc(-c3nn(CCC#N)c(=S)o3)cc2)cc1 | 5.32
28 | N#CCCN1N=C(c2ccc(OCc3ccccc3)cc2)OCC1=S | 4.60
29 | Cc1ccc(COc2ccc(-c3nn(CCC#N)c(=S)o3)cc2)cc1 | 5.00
30 | N#CCCn1nc(-c2ccc(OCc3ccccc3)cc2)sc1=O | 4.35
31 | N#CCCn1nc(-c2ccc(OCc3ccc(Cl)cc3)cc2)oc1=O | 5.48

Continued, values first:

Row | pIC50 | Structure (SMILES)
32 | 4.96 | N#CCCn1nc(-c2ccc(OCc3cccc(Cl)c3)cc2)oc1=S
33 | 4.85 | Cc1cccc(COc2ccc(-c3nn(CCC#N)c(=S)o3)cc2)c1
34 | 4.70 | Cc1cccc(COc2ccc(-c3nn(CCC#N)c(=O)o3)cc2)c1
35 | 5.70 | N#CCCN1N=C(c2ccc(OCc3ccc([N+](=O)[O-])cc3)cc2)OCC1=O
36 | 4.80 | COc1ccc(COc2ccc(-c3nn(CCC#N)c(=O)o3)cc2)cc1
37 | 4.40 | Cc1cccc(COc2ccc(C3=NN(CCC#N)C(=O)CO3)cc2)c1
38 | 3.80 | N#CCCn1nc(-c2ccc(OCc3ccccc3)cc2)sc1=S

molecular target: T1, Amine oxidase [flavin-containing] B; experiment: Ex-Vivo percentage inhibition of MAO-B after 24 hr single 5 mg/kg dose by oral gavage; type: organism-based; set-up: dose 5 mg/kg, route oral
Method in brief: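 Ex vivo oral gavage in fasted male Sprague-Dawley rats (Tween 80 / 0.5% methylcellulose), four rats per group. Brain homogenate taken 24 h after dosing. MAO B assayed with 8 μM [14C]PEA, 1 min at 37 °C; percent inhibition vs vehicle control.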

Row | Structure (SMILES) | inhibition at 5 mg/kg [%]
39 | Cc1ccc(COc2ccc(-c3nn(CCC#N)c(=O)o3)cc2)cc1 | -3
40 | N#CCCN1N=C(c2ccc(OCc3ccccc3)cc2)OCC1=S | -4
41 | N#CCCn1nc(-c2ccc(OCc3ccccc3)cc2)sc1=O | 15
42 | N#CCCn1nc(-c2ccc(OCc3ccc(Cl)cc3)cc2)oc1=O | -6

Second part, the compound after the results:

Row | inhibition at 5 mg/kg [%] | Structure (SMILES)
43 | -3 | Cc1cccc(COc2ccc(-c3nn(CCC#N)c(=O)o3)cc2)c1
44 | 8 | N#CCCn1nc(-c2ccc(OCc3ccccc3)cc2)sc1=S

molecular target: T2, Amine oxidase [flavin-containing] A; experiment: In Vitro evaluation for the inhibitory activity on rat brain by MAO-A at 100 uM; No Inhibition
Method in brief: (§3)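 Male Sprague-Dawley rat brain crude mitochondrial fraction, 0.195 mg protein/mL. Radiochemical assay at 37 °C, pH 7.4: MAO A with 10 μM [14C]5-HT, MAO B with 5 μM [14C]PEA. Drug preincubated 20 min with enzyme. […] Three experiments in duplicate.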

Row | Structure (SMILES) | IC50
45 | N#CCCCn1nc(-c2ccc(OCc3ccccc3)cc2)oc1=O | Not Active

molecular target: T2, Amine oxidase [flavin-containing] A; experiment: In Vitro evaluation for the inhibitory activity on rat brain by MAO-A at 100 uM; method in brief: as §3

Row | Structure (SMILES) | inhibition at 100 µM [%]
46 | CC(C#N)Cn1nc(-c2ccc(OCc3ccccc3)cc2)oc1=O (configuration not stated) | 13

molecular target: T1, Amine oxidase [flavin-containing] B; experiment: Ex-Vivo Time course of evaluation for the percentage inhibition of MAO-B for 0.5 hr at single dose 5 mg/kg through oral gavage; type: organism-based; set-up: dose 5 mg/kg, route oral; method in brief: as §2

Row | Structure (SMILES) | inhibition at 5 mg/kg [%]
47 | Cc1ccc(COc2ccc(-c3nn(CCC#N)c(=O)o3)cc2)cc1 | 9
48 | N#CCCN1N=C(c2ccc(OCc3ccccc3)cc2)OCC1=S | 12
49 | N#CCCn1nc(-c2ccc(OCc3ccccc3)cc2)sc1=O | 44

Continued, values first:

Row | inhibition at 5 mg/kg [%] | Structure (SMILES)
50 | 6 | Cc1cccc(COc2ccc(-c3nn(CCC#N)c(=O)o3)cc2)c1
51 | 27 | N#CCCn1nc(-c2ccc(OCc3ccccc3)cc2)sc1=S

molecular target: T1, Amine oxidase [flavin-containing] B; experiment: Ex-Vivo Time course of evaluation for the percentage inhibition of MAO-B for 48 hr at single dose 5 mg/kg through oral gavage; type: organism-based; set-up: dose 5 mg/kg, route oral; method in brief: as §2

Row | Structure (SMILES) | inhibition at 5 mg/kg [%]
52 | Cc1ccc(COc2ccc(-c3nn(CCC#N)c(=O)o3)cc2)cc1 | 1
53 | N#CCCN1N=C(c2ccc(OCc3ccccc3)cc2)OCC1=S | 9
54 | N#CCCn1nc(-c2ccc(OCc3ccccc3)cc2)sc1=O | 9
55 | N#CCCn1nc(-c2ccc(OCc3ccc(Cl)cc3)cc2)oc1=O | 6

Now from value to compound:

Row | inhibition at 5 mg/kg [%] | Structure (SMILES)
56 | -3 | Cc1cccc(COc2ccc(-c3nn(CCC#N)c(=O)o3)cc2)c1
57 | 10 | N#CCCn1nc(-c2ccc(OCc3ccccc3)cc2)sc1=S

molecular target: T1, Amine oxidase [flavin-containing] B; experiment: Ex-Vivo Time course of evaluation for the percentage inhibition of MAO-B for 4 hr at single dose 5 mg/kg through oral gavage; type: organism-based; set-up: dose 5 mg/kg, route oral; method in brief: as §2

Row | Structure (SMILES) | inhibition at 5 mg/kg [%]
58 | N#CCCN1N=C(c2ccc(OCc3ccccc3)cc2)OCC1=S | 5
59 | N#CCCn1nc(-c2ccc(OCc3ccccc3)cc2)sc1=O | 45

Second part, the compound after the results:

Row | inhibition at 5 mg/kg [%] | Structure (SMILES)
60 | 15 | Cc1cccc(COc2ccc(-c3nn(CCC#N)c(=O)o3)cc2)c1
61 | 8 | N#CCCn1nc(-c2ccc(OCc3ccccc3)cc2)sc1=S

molecular target: T1, Amine oxidase [flavin-containing] B; experiment: Ex-Vivo Time course of evaluation for the percentage inhibition of MAO-B for 4 hr at single dose 5 mg/kg through oral gavage (p<0.001); type: organism-based; set-up: dose 5 mg/kg, route oral; method in brief: as §2

Row | Structure (SMILES) | inhibition at 5 mg/kg [%]
62 | N#CCCn1nc(-c2ccc(OCc3ccc(Cl)cc3)cc2)oc1=O | 47
